ChEMBL document CHEMBL1143591, “Synthesis and biological evaluation of 11-substituted 6-aminobenzo[c]phenanthridine derivatives, a new class of antitumor agents” (2005)

Assays:
Type in all cases: functional
Settings in all cases: Homo sapiens
HL-60 = experiment: Concentration required to inhibit 50% cell growth of HL-60 Leukemia cell line
Procedure, shortened: (§1)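 Tested in the NCI in vitro Human Tumor Cell Line Screen. The GI50 is the concentration that causes 50% inhibition of net cell growth and is reported as the log of the molar concentration. If that level is not reached or is exceeded, the value is given as greater or less than the highest or lowest drug concentration.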

K562 = experiment: Concentration required to inhibit 50% cell growth of K-562 Leukemia cell line; procedure, shortened: as §1
MOLT-4 = experiment: Concentration required to inhibit 50% cell growth of MOLT-4 Leukemia cell line; procedure, shortened: as §1
CCRF-CEM = experiment: Concentration required to inhibit 50% cell growth of CCRF-CEM Leukemia cell line; procedure, shortened: as §1
RPMI-8226 = experiment: Concentration required to inhibit 50% cell growth of RPMI-8226 Leukemia cell line; procedure, shortened: as §1

SMILES	GI50 (HL-60) [nM]	GI50 (K562) [nM]	GI50 (MOLT-4) [nM]	GI50 (CCRF-CEM) [nM]	GI50 (RPMI-8226) [nM]
COc1cc(-c2cc3ccccc3c3nc(N)c4ccccc4c23)cc(OC)c1OC	63.1	79.4	372	288	240
COc1ccc([C@H]2Cc3ccccc3-c3nc(N)c4ccccc4c32)cc1OC	7080	2820	2950	1120	2400
COc1ccc(-c2cc3ccccc3c3nc(N)c4ccccc4c23)c(OC)c1OC	380	339	437	372	288
COc1ccc(-c2cc3ccccc3c3nc(N)c4ccccc4c23)cc1OC	61.7	45.7	234	170	126
COc1ccc([C@H]2Cc3ccccc3-c3nc(N)c4ccccc4c32)cc1O	8130	1620	14500	13800	5010
COc1cc([C@H]2Cc3ccccc3-c3nc(N)c4ccccc4c32)cc(OC)c1OC	1700	813	2630	2630	1820
COc1ccc([C@H]2Cc3ccccc3-c3nc(N)c4ccccc4c32)c(OC)c1OC	6760	4270	3470	20900	4270
Nc1nc2c3ccccc3cc(-c3ccco3)c2c2ccccc12	437	4070	1200	9770	4570
Nc1nc2c3ccccc3cc(-c3ccc4c(c3)OCO4)c2c2ccccc12	4470	794	3310	4070	2820
Nc1nc2c(c3ccccc13)[C@@H](c1ccc3c(c1)OCO3)Cc1ccccc1-2	5500	3090	4790	3550	3310
Nc1nc2c(c3ccccc13)[C@@H](c1ccco1)Cc1ccccc1-2	4170	3090	3720	3310	2820
COc1cc([C@H]2Cc3ccccc3-c3nc(N)c4ccccc4c32)cc(OC)c1O	288	282	631	871	427
COc1ccc(OC)c([C@H]2Cc3ccccc3-c3nc(N)c4ccccc4c32)c1	13800	7590	15500	17800	4680
COc1ccc(-c2cc3ccccc3c3nc(N)c4ccccc4c23)c(OC)c1	309	219	933	309	363
